Calls of active or inactive are those of the source. The calls are words filed in the database; no cut-off is given here.
How the values were obtained:
[1] = test system: Mus musculus; test: Toxicity in Crl:NMRI mouse at 20 mg/kg, po; assay type: organism-based; set-up: dose 20 mg/kg, route oral; settings: in vivo
Method in brief: (§1)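 Single oral doses of lactate salts (5, 10 and/or 20 mg/kg bodyweight) were given to 4-week-old female Crl:NMRI mice, n = 3 per group. Moribund mice were euthanized.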

[2] = test system: Mus musculus; test: Toxicity in Crl:NMRI mouse at 10 mg/kg, po; assay type: organism-based; set-up: dose 10 mg/kg, route oral; settings: in vivo; method in brief: as §1
[3] = test system: Mus musculus; test: Toxicity in Crl:NMRI mouse at 5 mg/kg, po; assay type: organism-based; set-up: dose 5 mg/kg, route oral; settings: in vivo; method in brief: as §1
[4] = test system: Cryptosporidium parvum; test: Antiprotozoal activity against Cryptosporidium parvum; assay type: functional, organism-based
Method in brief: (§2)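 C. parvum development measured in host-cell culture across three independent compound dilution series, with monensin as positive control. The read-out was parasite foci area, with control and test cultures normalized to 100,000 µm² of foci area.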

[5] = test system: Cryptosporidium parvum; test: Antiprotozoal activity against Cryptosporidium parvum at 0.8 nM; assay type: functional, organism-based; method in brief: as §2
[6] = test system: Cryptosporidium parvum; test: Antiprotozoal activity against Cryptosporidium parvum up to 6 nM; assay type: functional; method in brief: as §2

Compound | Activity [4] | Activity [5] | Activity [6] [%] | other results
CC(O)C(=O)O.O=C(C[C@@H]1NCCC[C@H]1O)Cn1cnc2cc(Br)c(Cl)cc2c1=O | – | – | – | Activity [1]: Not Active
CC(O)C(=O)O.O=C(C[C@H]1NCCC[C@@H]1O)Cn1cnc2cc(Br)c(Cl)cc2c1=O | Active | inactive | – | Activity [2]: Toxic; Activity [3]: Toxic
O=C(CC1NCCCC1O)Cn1cnc2cc(Br)c(Cl)cc2c1=O (racemic; form 1) | Active | inactive | – | –
CC(O)C(=O)O.O=C(CC1NCCCC1O)Cn1cnc2cc(Br)c(Cl)cc2c1=O (racemic; form 1) [HALOFUGINONE LACTATE] | – | – | 80 | –
O=C(CC1NCCCC1O)Cn1cnc2cc(Br)c(Cl)cc2c1=O (racemic; form 2) | Active | inactive | – | –
Br.O=C(CC1NCCCC1O)Cn1cnc2cc(Br)c(Cl)cc2c1=O (racemic; form 2) [HALOFUGINONE HYDROBROMIDE] | – | – | 80 | –
